Measured values published in ChEMBL document CHEMBL1641580, “Identification of 3-phenylaminoquinolinium and 3-phenylaminopyridinium salts as new agents against opportunistic fungal pathogens” (Bioorg Med Chem, 2011).
Activity calls are given as the source filed them. The calls are words filed in the database; no cut-off is given here.

How the values were obtained:
[1] = tested on: Candida albicans; test: Antifungal activity against Candida albicans ATCC 90028 assessed as inhibition of fungal growth by alamar blue assay; format: functional, organism-based
In short: (§1)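 Broth microdilution modified from NCCLS. DMSO stocks serially diluted in saline and plated in duplicate. Inoculum set by 0.5 McFarland standard. Media: C. albicans in SDB or RPMI 1640; C. neoformans in SDB; A. fumigatus in RPMI-1640 + 5% Alamar Blue. Highest final concentration 20 µg/mL. Plates read before and after incubation by fluorescence 544ex/590em (A. fumigatus) or OD 630 nm. IC50 from percent growth vs concentration.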

[2] = tested on: Candida albicans; test: Antifungal activity against Candida albicans ATCC 90028 by microscopy; format: functional
In short: (§2)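 Modified NCCLS microdilution. Samples in DMSO serially diluted in saline and tested in duplicate against inocula standardized to 0.5 McFarland. Broths: C. albicans SDB or RPMI 1640; C. neoformans SDB; A. fumigatus YM broth. Highest final concentration 20 µg/mL. MIC read visually as the lowest concentration with no detectable growth (for Alamar Blue wells, no blue-to-pink change).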

[3] = tested on: Candida albicans; test: Fungicidal activity against Candida albicans ATCC 90028; format: functional
[4] = tested on: Cryptococcus neoformans; test: Antifungal activity against Cryptococcus neoformans ATCC 90113 assessed as inhibition of fungal growth by alamar blue assay; format: functional, organism-based; in short: as §1
[5] = tested on: Cryptococcus neoformans; test: Antifungal activity against Cryptococcus neoformans ATCC 90113 by microscopy; format: functional
In short: as §2, with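 “McFarland.” for “McFarland. Broths: C. albicans SDB or RPMI 1640; C. neoformans SDB; A. fumigatus YM broth.”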

[6] = tested on: Cryptococcus neoformans; test: Fungicidal activity against Cryptococcus neoformans ATCC 90113; format: functional
[7] = tested on: Aspergillus fumigatus; test: Antifungal activity against Aspergillus fumigatus ATCC 90906 assessed as inhibition of fungal growth by alamar blue assay; format: functional, organism-based; in short: as §1
[8] = tested on: Aspergillus fumigatus; test: Antifungal activity against Aspergillus fumigatus ATCC 90906 by microscopy; format: functional; in short: as §2
[9] = tested on: Aspergillus fumigatus; test: Fungicidal activity against Aspergillus fumigatus ATCC 90906; format: functional
[10] = Cytotoxicity against african green monkey Vero cells after 48 hrs by neutral red assay; format: cell-based; settings: chlorocebus sabaeus, read-out: TC50
In short: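 Vero kidney fibroblasts seeded at 25,000 cells/well and grown 24 h, then exposed to samples up to 20 µg/ml for 48 h. Viable cells measured by neutral red assay. IC50 taken from growth-inhibition vs concentration curves. DMSO served as vehicle control.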

[11] = tested on: Aspergillus fumigatus; test: Antifungal activity against Aspergillus fumigatus ATCC 90906 assessed as inhibition of fungal growth at 20 ug/mL by alamar blue assay; format: functional, organism-based; in short: as §1
[12] = Aspergillus fumigatus, ATCC 90906, read-out: IC50

SMILES	MIC [2] [µg/mL]	MIC [5] [µg/mL]	MIC [8] [µg/mL]	IC50 [1] [µg/mL]	MFC [3] [µg/mL]	IC50 [4] [µg/mL]	MFC [6] [µg/mL]	IC50 [7, 12] [µg/mL]	MFC [9] [µg/mL]	CC50 at 48 h [10] [µg/mL]	inhibition [11]	IC50 [7]
Cc1cccc(N(CCCCCC2CCCCC2)c2ccc[n+](C)c2)c1.[I-]	5	2.5	10	3	10	1.4	2.5	8.7	20	> 10	–	–
C[n+]1cccc(N(CCCCCC2CCCCC2)c2ccc(C#N)cc2)c1.[I-]	20	5	–	19	> 20	2.6	5	–	–	> 10	inactive	–
C[n+]1c2cccc(Cl)c2cc2[nH]c3ccccc3c21.O=S(=O)([O-])C(F)(F)F	> 20	> 20	–	0.6	–	7	–	> 20	–	5	–	–
C[n+]1c2ccccc2cc2[nH]c3cccc(Cl)c3c21.[I-]	–	–	–	> 20	–	> 20	–	> 20	–	> 4.7	–	–
[I-].c1ccc(Nc2cc3ccccc3[n+](CCCCCC3CCCCC3)c2)cc1	10	2.5	2.5	3.5	> 20	1.5	10	1	10	–	–	–
C[n+]1c2ccccc2cc2[nH]c3ccc(Br)cc3c21.[I-]	> 20	20	10	2.5	–	2.5	–	–	–	0.93	–	–
C[n+]1c2ccc(Cl)cc2cc2c1c1ccccc1n2CCCCCC1CCCCC1.[I-]	1.3	2.5	1.3	0.6	> 20	0.9	10	–	> 20	1.4	–	–
C[n+]1cccc(N(CCCCCC2CCCCC2)c2ccccc2C(F)(F)F)c1.[I-]	5	5	–	2.6	5	2.3	5	–	–	–	inactive	–
Cc1ccccc1N(CCCCCC1CCCCC1)c1ccc[n+](C)c1.[I-]	5	2.5	> 20	2.6	5	1.5	2.5	19	> 20	–	–	–
Clc1ccc(Nc2cc3ccccc3[n+](CCCCCc3ccccc3)c2)cc1.[I-]	> 20	6.3	> 20	15	> 20	4	12.5	10	> 20	> 25	–	–
C[n+]1c2ccccc2cc2[nH]c3ccc(Cl)cc3c21.[I-]	> 20	> 20	–	4.5	–	15	–	> 20	–	1.5	–	–
COc1ccccc1N(CCCCCC1CCCCC1)c1ccc[n+](C)c1.[I-]	10	5	–	5	10	3	5	–	–	–	inactive	–
C[n+]1c2ccccc2cc2[nH]c3c(Cl)cccc3c21.[I-]	–	–	–	> 20	–	> 20	–	–	–	3.2	–	–
Clc1cccc(Nc2cc3ccccc3[n+](CCCCCC3CCCCC3)c2)c1.[I-]	6.3	3.1	6.3	2	13	2	50	3.5	> 20	> 10	–	–
C[n+]1c2cc(Cl)ccc2c(Cl)c2[nH]c3ccccc3c21.[I-]	10	10	–	1	> 20	6	> 20	> 20	–	10	–	–
C[n+]1cccc(N(CCCCCC2CCCCC2)c2ccccc2C#N)c1.[I-]	–	10	–	–	–	6.6	20	–	–	> 10	inactive	–
C[n+]1c2cc(Cl)ccc2cc2[nH]c3ccccc3c21.O=S(=O)([O-])C(F)(F)F	> 20	> 20	–	3	–	15	–	> 20	–	2.1	–	–
C[n+]1cccc(N(CCCCCC2CCCCC2)c2ccccc2Cl)c1.[I-]	5	2.5	> 20	2.8	5	2	2.5	18	> 20	–	–	–
Cc1ccc(N(CCCCCC2CCCCC2)c2ccc[n+](C)c2)cc1.[I-]	2.5	2.5	5	1.5	10	1.5	5	1.5	5	> 10	–	–
C[n+]1c2ccc(Cl)cc2cc2[nH]c3ccccc3c21.[I-]	5.5	5	> 20	0.5	> 20	2	> 20	10	> 20	–	–	–

More lines, main results first:

MIC [2] [µg/mL]	MIC [5] [µg/mL]	MIC [8] [µg/mL]	SMILES	IC50 [1] [µg/mL]	MFC [3] [µg/mL]	IC50 [4] [µg/mL]	MFC [6] [µg/mL]	IC50 [7, 12] [µg/mL]	MFC [9] [µg/mL]	CC50 at 48 h [10] [µg/mL]	inhibition [11]	IC50 [7]
5	1.3	10	CSc1ccc(N(CCCCCC2CCCCC2)c2ccc[n+](C)c2)cc1.[I-]	2	10	1.2	2.5	6.4	10	> 10	–	–
2.5	0.6	5	CCc1ccc(N(CCCCCC2CCCCC2)c2ccc[n+](C)c2)cc1.[I-]	1.3	5	0.4	5	2.7	–	10	–	–
2.5	1.3	2.5	C[n+]1cc(N(CCCCCC2CCCCC2)c2cccc(Cl)c2)cc2ccccc21.[I-]	0.9	10	0.9	5	1	10	> 10	–	–
2.5	2.5	2.5	C[n+]1cccc(N(CCCCCC2CCCCC2)c2ccc(C(F)(F)F)cc2)c1.[I-]	1	10	1.5	5	1.5	5	> 10	–	–
5	2.5	2.5	C[n+]1cccc(N(CCCCCC2CCCCC2)c2cccc(C(F)(F)F)c2)c1.[I-]	3	20	1.5	5	1.5	10	> 10	–	–
3.1	1.6	1.6	C[n+]1cccc(N(CCCCCC2CCCCC2)c2ccc(Cl)cc2)c1.[I-]	1.5	–	1	–	1	–	> 10	–	–
1.3	0.6	1.3	C[n+]1cc(N(CCCCCC2CCCCC2)c2ccc(Cl)cc2)cc2ccccc21.[I-]	0.5	5	0.4	2.5	0.8	10	10	–	–
5	1.3	20	C[n+]1cccc(N(CCCCCC2CCCCC2)c2cccc(Cl)c2)c1.[I-]	3	10	0.7	1.3	12.4	20	> 10	–	–
1.3	0.3	5	C[n+]1cc(N(CCCCCC2CCCCC2)c2ccccc2Cl)cc2ccccc21.[I-]	0.63	1.3	0.2	0.6	3.1	20	–	–	–
2.5	0.3	10	C[n+]1cc(N(CCCCCC2CCCCC2)c2ccccc2)cc2ccccc21.[I-]	1.2	2.5	0.2	0.6	4.6	10	9.8	–	–
> 20	1.6	–	Clc1ccc(Nc2cc3ccccc3[n+](CCCCCC3CCCCC3)c2)cc1.[I-]	2	–	1	> 20	–	–	> 10	–	Not Active
